High-throughput results from PubChem.
NR1D1 modulator: modulators of Rev-erb alpha DNA binding, primary screen, biochemical, FITC-DNA, fluorescence polarization, uHTS | activity, % at 10 µM | Rev-erbα–FITC-DNA binding, 90 min | actives 0.79% (n = 370,000) | Nuclear receptor subfamily 1 group D member 1 (Homo sapiens), P20393;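 active means activity above about 14%, limit read from the data; passing the limit was not always enough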
Target sequence (P20393 whole entry, looked up): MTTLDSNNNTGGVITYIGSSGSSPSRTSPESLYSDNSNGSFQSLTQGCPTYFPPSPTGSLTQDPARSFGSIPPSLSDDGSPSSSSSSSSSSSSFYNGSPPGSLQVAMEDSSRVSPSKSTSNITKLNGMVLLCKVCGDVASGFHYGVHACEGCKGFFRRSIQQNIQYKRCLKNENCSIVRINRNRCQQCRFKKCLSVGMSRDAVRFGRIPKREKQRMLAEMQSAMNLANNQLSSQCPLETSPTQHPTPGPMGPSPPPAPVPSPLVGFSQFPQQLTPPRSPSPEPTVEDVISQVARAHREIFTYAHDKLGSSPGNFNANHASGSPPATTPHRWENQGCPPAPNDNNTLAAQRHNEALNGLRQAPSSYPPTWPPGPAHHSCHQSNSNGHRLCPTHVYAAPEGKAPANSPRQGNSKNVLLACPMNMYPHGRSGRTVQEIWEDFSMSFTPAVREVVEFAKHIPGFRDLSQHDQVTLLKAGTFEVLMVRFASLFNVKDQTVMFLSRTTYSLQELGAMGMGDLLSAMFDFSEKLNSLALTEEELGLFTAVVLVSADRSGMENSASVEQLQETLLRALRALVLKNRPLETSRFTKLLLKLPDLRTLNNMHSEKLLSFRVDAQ
Rin1-Abl PPI inh: inhibitors of Rin1-Abl protein binding, primary screen, biochemical, TR-FRET. Tyrosine-protein kinase ABL1 (Homo sapiens) + Ras and Rab interactor 1 (Homo sapiens), …. inhibition, % at 7.35 µM. actives 0.4% (n = 360,000). AID 588664, 2011; in the data active means inhibition above about 5%, passing the limit was not always enough
TbMetRS inhib: T. brucei MetRS inhibitors, primary screen, biochemical, luminescence. methionyl-tRNA synthetase (Trypanosoma brucei brucei). purified T. brucei MetRS, ATP depletion, Kinase-Glo luminescence. inhibition, % at 11.9 µM. actives 0.4% (n = 360,000). AID 624268, 2012;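 active means inhibition above a per-plate cutoff of the control wells' mean inhibition plus 3 SD, cut at about 5.5% in these data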
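Test system: purified T. brucei MetRS enzyme. Also added: ATP, methionine and E. coli bulk tRNA substrates. Compound: 11.9 µM single point. Schedule: 15 min enzyme-compound preincubation, 2 h reaction, 10 min detection, 25 °C. Signal: luciferase luminescence of residual ATP, Kinase-Glo. Evaluation: percent inhibition versus plate control medians. Controls: DMSO wells, low control.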
PG9 binder: binders of HIV-1 gp120 antibody PG9, primary screen, biochemical, TR-FRET | HIV-1 gp120 / PG9 antibody interaction | TR-FRET gp120-PG9 antibody binding | inhibition, % at 6.7 µM | actives 0.43% (n = 360,000); in the data active means inhibition above about 8.5%
PG9 bind confirm: binders of anti-gp120 antibody PG9, confirmation, biochemical, TR-FRET. shares compounds with PG9 binder. TR-FRET PG9 antibody binding. inhibition, % at 6.7 µM. actives 90% (n = 1,500). AID 651571, 2012; in the data active means inhibition above about 9%
PGV04 Ab binding: binders of control antibody PGV04, counter-screen for PG9 antibody binder project, biochemical, TR-FRET, distinct HIV envelope site | inhibition, % at 6.7 µM | TR-FRET PGV04 antibody-gp120 binding | shares compounds with PG9 binder | actives 95% (n = 1,500); in the data active means inhibition above about 9.5%
PG9 bind DR: small-molecule binders of antibody PG9, dose response, biochemical, TR-FRET, HIV-1 gp120 antibody; shares compounds with PG9 binder; TR-FRET PG9 antibody-gp120 binding inhibition; IC50, µM; 95 tested, under 10 active; AID 651848, 2012; in the data active means IC50 below about 10 µM
PGV04 DR counter: binders of control antibody PGV04, dose response, counter-screen for PG9 antibody binder project, biochemical, TR-FRET, distinct HIV envelope site. shares compounds with PG9 binder. TR-FRET binding to control antibody PGV04. IC50, µM. actives 20% (n = 95)
PG126 DR counter: binders of control antibody PG126, dose response, counter-screen for PG9 antibody binder project, biochemical, TR-FRET, distinct HIV envelope site; shares compounds with PG9 binder; TR-FRET binding to antibody PG126, counterscreen; IC50, µM; actives 20% (n = 95); AID 651939, 2012
Rev-erbA confirm: modulators of Rev-erb alpha DNA binding, confirmation, biochemical, FITC-DNA, fluorescence polarization, single point; AID 1259319, 2017; activation, % at 25 µM; shares compounds with NR1D1 modulator; 90 min; actives 61% (n = 3,000);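 active means activation at or above a set limit, or at least 3 SD above the negative control mean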
RORg counter: modulation of RORgamma DNA binding, dose response, counter-screen for Rev-erb alpha modulator project, biochemical, fluorescence polarization, FITC-DNA; purified RORgamma protein-FITC-DNA binding; IC50, µM; shares compounds with NR1D1 modulator; actives 8% (n = 910);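 active means Compounds whose fitted half-maximal concentration for disrupting protein-DNA binding is below 10 micromolar; the record names Rev-erb in its text, so the target is in doubt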
A number is an active result; n = inactive; x = not tested or not shown. Most compounds without a hit are left out; they make up all but 1.8% or so of the library. Unless noted, no stated cut-off is given here; in the data, active means IC50 below about 9 µM; inactive means the rest.

SMILES	NR1D1 modulator	Rin1-Abl PPI inh	TbMetRS inhib	PG9 binder	PG9 bind confirm	PGV04 Ab binding	Rev-erbA confirm	others
O=C(Cc1ccc(NC(=O)C2CCCN(C(=O)C3CCCCC3)C2)cc1)Nc1ccc(C(=O)N2CCOCC2)cc1 (configuration not stated)	n	n	n	n	x	x	x
O=c1[nH]cnc2c1sc1nc3c(c(-c4ccc(Cl)cc4)c12)CCC3	39.1	n	n	11.0	27.6	15.7	n	PG9 bind DR=n;PGV04 DR counter=6.41;PG126 DR counter=8.61
COc1ccccc1CNC(=O)C1(C)CCN1Cc1ccc(OC(F)(F)F)cc1 (configuration not stated)	n	n	n	n	x	x	x
Cc1ccc(CSc2nc3ccncc3n2CC(=O)Nc2cc(C)cc(C)c2)cc1	80.7	n	n	24.9	32.2	49.5	34.1	RORg counter=0.258
CC(=O)c1cccc(NC(=O)CCc2nc3sc4c(c3c(=O)[nH]2)CCCC4)c1	23.3	n	n	13.5	10.9	23.8	17.8
CC(C)C[C@H](NC1(C(=O)NCCc2c[nH]c3ccccc23)CCN(C)CC1)C(=O)NCCCc1ccccc1	n	x	x	x	x	x	x
O=C(CC1CCCC1)N1CC[C@H]2[C@H](CCCN2Cc2ccccc2)C1	n	x	x	x	x	x	x
Cc1nn(-c2ccc(F)cc2)c2sc(C(=O)N3CCCCCC3)cc12	n	n	n	n	x	x	x
COC(=O)C=C1CCC2C3CC(F)C4(O)CC(=O)CCC4(C)C3C(=O)CC12C (configuration not stated)	n	n	n	n	x	x	x
COCCN1C(=O)[C@H]2C[C@@]13O[C@H](C1CCCCC1)N=C3CC1c3ccccc3C[C@@]12C (some centres not stated)	n	x	x	n	x	x	x
CC(=O)Nc1ccc(C(=O)CSc2cc(C)c3cccc(C)c3n2)cc1	37.5	n	n	17.2	22.8	47.8	30.1
CN(Cc1ccccc1)S(=O)(=O)c1ccc(Cl)c(C(=O)N2CCC(C(N)=O)CC2)c1	n	n	n	n	x	x	x
COC(=O)[C@]12C[C@H](CC(=O)NCCc3ccccc3OC)C(=O)N(CCc3ccc(OC)c(OC)c3)C1=C[C@H](C(C)(C)C)O[C@@H]2C	n	x	x	x	x	x	x
COc1ccc(-n2ncc3c(NCc4ccc5c(c4)OCO5)ncnc32)cc1	25.5	n	n	15.9	n	n	n
CCOc1ccc(NC(=O)CNC(=O)c2nn(-c3ccc(OC)c(OC)c3)c(=O)c3ccccc23)cc1	111.4	n	n	40.1	23.2	61.1	91.4	RORg counter=n
Cc1ccc(C(=O)Nc2ccc3c(c2)OCO3)cc1Cl	23.6	n	n	21.4	18.1	22.4	n
Cn1c2ccccc2n2c(=O)cc(-c3ccccc3)c(C#N)c12	44.4	n	n	9.7	15.6	20.4	21.4
O=C(CCCCCn1c(=S)[nH]c2ccc(N3CCOCC3)cc2c1=O)NCc1ccc2c(c1)OCO2	22.3	n	n	20.9	16.5	23.8	n
CCc1n[n+](CC(=O)c2ccccc2)c(N)s1	n	n	n	n	x	x	x
COc1ccc(-n2nc(C(=O)NCC(=O)Nc3ccc(F)cc3)c3ccccc3c2=O)cc1	38.6	n	n	10.6	17.3	25.0	n
Cc1ccc2c(CC(=O)Nc3ccc4nc(N5CCOCC5)sc4c3)coc2c1	n	n	n	n	x	x	x
CCOc1ccc(OCC)c(NC(=O)c2[nH]c(C)c(C(C)=O)c2C)c1	59.0	n	n	15.9	10.9	n	51.5	PG9 bind DR=n;PGV04 DR counter=3.55;PG126 DR counter=3.91;RORg counter=n
O=C(CSc1nc2ncc(Cl)cc2[nH]1)c1c[nH]c2ccccc12	23.3	n	n	35.1	35.5	50.9	22.5
Clc1ccccc1Nc1nc(NCc2ccccc2)nc2ccsc12	21.4	n	n	18.1	27.1	35.6	n
O=C(CCCCCn1c(=S)[nH]c2ccc(N3CCOCC3)cc2c1=O)NCc1ccc(Cl)cc1	18.0	n	n	20.6	16.0	24.7	n
SMILES	NR1D1 modulator	Rin1-Abl PPI inh	TbMetRS inhib	PG9 binder	PG9 bind confirm	PGV04 Ab binding	Rev-erbA confirm	others
COC(=O)c1ccc(NC(=O)c2ccc3c(c2)C(=O)N(Cc2cccnc2)C3=O)cc1	n	n	n	n	x	x	x
COc1ccc2c(c1)c(=O)oc1cc(OCC(=O)NC3CCCCC3)ccc12	n	n	n	n	x	x	x
CCCCN(CC)S(=O)(=O)c1ccc(C(=O)N=c2sc3cc(NC(C)=O)ccc3n2C)cc1	n	n	n	n	x	x	x
COc1ccc(-n2nc(C(=O)NCC(=O)Nc3cccc(Cl)c3)c3ccccc3c2=O)cc1OC	289.0	n	n	39.2	34.8	66.4	273.3	RORg counter=n
CCOC(=O)c1sc(NC(=O)CSc2nc3c(cc2C#N)CCCCCC3)c(C#N)c1C	n	n	n	n	x	x	x
Cc1ccc(C(=O)OCc2cc3ccccc3[nH]c2=O)cc1	23.1	n	n	15.1	24.4	31.1	16.7
COc1ccc(OC)c(S(=O)(=O)NCCCc2ccccc2)c1	n	n	n	n	x	x	x
Cc1ccc(C2C(C#N)=C(N)SC(N)=C2C#N)c(C)c1	x	n	n	x	x	x	x
Cc1ccc(-c2nc(NC(=O)CSc3nnnn3-c3ccccc3)ns2)cc1	17.7	n	n	13.0	n	n	n
COc1ccc(-c2cc(-c3ccccc3)c(C#N)c(SCC(=O)Nc3ncc(C)s3)n2)cc1	25.9	n	n	27.5	n	10.0	42.1	RORg counter=n
COC(=O)CSc1nnc(-c2ccccc2OC)o1	n	n	n	n	x	x	x
CCn1c2ccccc2c2cc(NC(=O)CSc3nnnn3-c3ccccc3)ccc21	38.7	n	n	10.5	9.2	17.6	24.2
COc1ccc(C(=O)NC(=S)Nc2ccc3[nH]c(=O)[nH]c3c2)c(OC)c1	100.8	n	n	36.5	53.5	51.8	54.6	PG9 bind DR=n;PGV04 DR counter=6.27;PG126 DR counter=6.84;RORg counter=n
